Test results as given in PMC9287213 (Clinical Pharmacokinetics, 2022).
Like-named read-outs stand apart in the source and are kept apart here.

Experiments:
[1] = cited from earlier work
[2] = tested on: renal or hepatic transporters; conditions: ref data on file, Eli Lilly and Company; cited from earlier work
[3] = tested on: albumin; conditions: in humans; background statement, no reference given; cited from earlier work
[4] = type: in vivo, human
How it was run: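 Open-label parallel single-dose study; participants grouped by baseline Child-Pugh A, B, C or normal hepatic function. One subcutaneous 5-mg injection. Plasma sampled pre-dose and 8, 12, 24, 48, 72, 96, 168, 336 h post-dose; analyte immunoprecipitated, quantified by high-resolution LC/MS, positive HESI, range 2.00–500.00 ng/mL. Noncompartmental parameters from actual sampling times; geometric mean (geometric CV%); tmax analysed nonparametrically.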

[5] = in humans; background statement, no reference given; cited from earlier work
[6] = tested on: cytochrome P450 enzymes, sulfation, or glucuronidation enzymes; conditions: background statement, no reference given; cited from earlier work
[7] = hepatic impairment studies; cited from earlier work

| Molecule | decrease in liver fat content compared with insulin degludec ([1]; SURPASS-3 sub-study, 52 weeks) | non-alcoholic steatohepatitis-related biomarkers ([1]; post-hoc analysis of the phase II study, 26 weeks of treatment) | substrate for renal or hepatic transporters commonly involved in drug disposition [2] | bound to albumin [3] [%] | CL/F ([4]; human, plasma, sc, 5 mg) [mL/min] | Tmax ([4]; human, plasma, sc, 5 mg) [h] | Vd/F ([4]; human, plasma, sc, 5 mg) [L] | half-life ([4]; human, plasma, sc, 5 mg) [h] | CL/F ([4]; human, plasma, sc, 5 mg, CL/F (apparent total body clearance), single 5-mg subcutaneous dose, normal hepatic function, n = 13, geometric mean (geometric CV%), noncompartmental) [mL/min] | VSS/F (apparent volume of distribution at steady state) ([4]; single 5-mg subcutaneous dose, normal hepatic function, n = 13, geometric mean (geometric CV%), noncompartmental) | T1/2 (half-life associated with the terminal rate constant) ([4]; single 5-mg subcutaneous dose, normal hepatic function, n = 13, geometric mean (range), noncompartmental) | half-life [5] | metabolism via pathways involving cytochrome P450 enzymes, sulfation, or glucuronidation enzymes [6] | impact of the severity of hepatic disease status on pharmacokinetics [7] |
| --- | --- | --- | --- | --- | --- | --- | --- | --- | --- | --- | --- | --- | --- | --- |
| CC[C@H](C)[C@H](NC(=O)[C@H](CC(C)C)NC(=O)[C@H](Cc1c[nH]c2ccccc12)NC(=O)[C@H](CCC(N)=O)NC(=O)[C@@H](NC(=O)[C@H](Cc1ccccc1)NC(=O)[C@H](C)NC(=O)[C@H](CCCCNC(=O)COCCOCCNC(=O)COCCOCCNC(=O)CC[C@H](NC(=O)CCCCCCCCCCCCCCCCCCC(=O)O)C(=O)O)NC(=O)[C@H](CCC(N)=O)NC(=O)[C@H](C)NC(=O)[C@@H](NC(=O)[C@H](CCCCN)NC(=O)[C@H](CC(=O)O)NC(=O)[C@H](CC(C)C)NC(=O)C(C)(C)NC(=O)[C@@H](NC(=O)[C@H](CO)NC(=O)[C@H](Cc1ccc(O)cc1)NC(=O)[C@H](CC(=O)O)NC(=O)[C@H](CO)NC(=O)[C@@H](NC(=O)[C@H](Cc1ccccc1)NC(=O)[C@@H](NC(=O)CNC(=O)[C@H](CCC(=O)O)NC(=O)C(C)(C)NC(=O)[C@@H](N)Cc1ccc(O)cc1)[C@@H](C)O)[C@@H](C)O)[C@@H](C)CC)[C@@H](C)CC)C(C)C)C(=O)N[C@@H](C)C(=O)NCC(=O)NCC(=O)N1CCC[C@H]1C(=O)N[C@@H](CO)C(=O)N[C@@H](CO)C(=O)NCC(=O)N[C@@H](C)C(=O)N1CCC[C@H]1C(=O)N1CCC[C@H]1C(=O)N1CCC[C@H]1C(=O)N[C@@H](CO)C(N)=O [Tirzepatide] | significantly greater decrease | improvement | not a substrate | 99.06 | 0.822 | 24 | 10.6 | 131 | 0.988 | 10.7 (20) L | 124 (101–158) h | approximately 5 days | not metabolized |  |
| dulaglutide |  |  |  |  |  |  |  |  |  |  |  |  |  | does not impact |
| semaglutide |  |  |  |  |  |  |  |  |  |  |  |  |  | does not impact |
